Only some compounds are listed: those with a hit (about 3.4% of all), similar ones and a draw of the others.
UCH37 DUB inh: human UCH37 deubiquitinating enzyme inhibition; purified proteasome/UCH37, Ub-AMC cleavage fluorescence; inhibition, % (test concentration not listed); hit rate 0.33% among 330,000;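 active = mean inhibition over replicate wells above about 20%, limit read from the data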;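 also: 0% = compound-free wells with enzyme and 100% = wells lacking proteasome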
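system = Proteasome-associated human UCH37 deubiquitinase | amount = 0.15 nM proteasome as dispensed | medium = pH 7.4 Tris-HCl (50 mM) with ovalbumin, ATP-MgCl2, DTT | incubation = 30 min preincubation with enzyme, 25 min cleavage at room temperature | detection = AMC fluorescence 355/460 nm | read-out basis = percent inhibition | controls = no-proteasome and no-compound wells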
PolyA inhibitor: yeast polyadenylation inhibition. S. cerevisiae SKY197-pL101 polyadenylation reporter, beta-gal luminescence; efflux-impaired pdr1/pdr3 knockout yeast; score 100 = 6 SD above DMSO. activity score, % at 12 µM. hit rate 0.02% among 300,000;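 active = lowest replicate activity score at least 50, where 100 means six control SD above control mean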;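 also: yeast exposed to compound for 9 h at 30 °C; higher score means more reporter readthrough which indicates perturbed polyadenylation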
AHR act: activates the human aryl hydrocarbon receptor; P35869; AHR-responsive luciferase reporter cells, luminescence; activation, % at 5 µM; hit rate 2.5% among 320,000; in the data active = activation above about 47%;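 also: 0% = vehicle wells and 100% = reference agonist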
APOBEC3G inh: APOBEC3G (human) deaminase inhibition | Q9HC16 | recombinant A3G, ssDNA deamination FAM/TAMRA fluorescence | inhibition, % at 20 µM | hit rate 0.28% among 330,000;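 active = inhibition of at least 40% at 20 µM, with no more than 30% in the related APOBEC3A deaminase screen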;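 also: plate controls were DMSO wells with A3G for no effect and wells lacking A3G enzyme for full effect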
Target sequence (Q9HC16 whole entry, looked up): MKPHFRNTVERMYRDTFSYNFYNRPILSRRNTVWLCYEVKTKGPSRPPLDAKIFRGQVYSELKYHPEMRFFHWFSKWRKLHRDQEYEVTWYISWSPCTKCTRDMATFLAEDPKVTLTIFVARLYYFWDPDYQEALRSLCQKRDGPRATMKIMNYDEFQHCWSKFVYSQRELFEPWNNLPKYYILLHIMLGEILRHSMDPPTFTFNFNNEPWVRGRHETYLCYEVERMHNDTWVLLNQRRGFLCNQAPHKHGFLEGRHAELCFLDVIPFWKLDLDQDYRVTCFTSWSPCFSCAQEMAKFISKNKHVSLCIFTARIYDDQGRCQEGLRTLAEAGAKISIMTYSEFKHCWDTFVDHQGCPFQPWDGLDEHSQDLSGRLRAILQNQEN
Arrestin-AP2 inh: human beta-arrestin and AP2 interaction inhibition. inhibition, % at 10 µM. AID 504490. hit rate 0.31% among 340,000. FITC-arrestin peptide / GST-AP2 beads, flow cytometry; AP2 beta2 appendage carries R879A mutation;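 active = inhibition above a set limit, near 3 SD of compounds lacking own fluorescence, cut at about 54% in these data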;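 also: plate controls were DMSO wells for no effect and 5 µM unlabelled arrestin peptide for full effect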
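system = GST-tagged AP2 beta2-adaptin appendage (R879A) on 4 µm glutathione beads | reagent = FITC-labelled arrestin peptide probe, 50 nM final | schedule = compound with beads 12 min RT, then probe 1 h RT | signal = HyperCyt-sampled flow cytometry, FL1 channel, ex 488/em 535 nm | read-out = percent response from loss of bead-bound FITC fluorescence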
APOBEC3A inh: blocks human APOBEC3A ssDNA deamination; hit rate 0.41% among 330,000; inhibition, % at 20 µM; recombinant A3A, FAM/TAMRA ssDNA deamination fluorescence; P31941;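 active = at least 40% inhibition at 20 µM here, with at most 30% in a related deaminase screen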;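 also: plate controls were A3A with DMSO for no effect and wells lacking A3A enzyme for full effect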
AHR act confirm: confirmation of human aryl hydrocarbon receptor activators. shares compounds with AHR act. human cells, AHR-responsive luciferase reporter, luminescence. activation, % at 9 µM. hit rate 87% among 2,300. AID 2845; in the data active = activation above about 49%;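 also: HepG2 hepatoma cells carrying a DRE-driven firefly luciferase reporter; 0% = vehicle wells and 100% = reference agonist wells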
PXR counter: PXR activation, counter-screen for AHR activators. shares compounds with AHR act. cell-based PXR reporter, luciferase luminescence. activation, % at 11.6 µM. hit rate 88% among 2,300. AID 434939; in the data active = activation above about 11%;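 also: human hepatoma DPX-2 cells expressing full-length human PXR; 0% = DMSO and 100% = reference agonist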
Numbers without * were called inactive.

`Cn1cccc1/C=N/n1c(-c2ccc(Cl)cc2)n[nH]c1=S` gave PolyA inhibitor -9.5, AHR act 89.3*, APOBEC3G inh 8.2, Arrestin-AP2 inh -0.5, APOBEC3A inh -2.4, AHR act confirm 80.7* and PXR counter 25.4*.
`COc1ccc(NC(=O)c2c(Cl)nc3ccccn23)cc1` gave UCH37 DUB inh 6.0, PolyA inhibitor -9.7, AHR act 86.4*, APOBEC3G inh -4.5, Arrestin-AP2 inh 7.7, APOBEC3A inh -2.3, AHR act confirm 46.8 and PXR counter 9.6.
For C/C(C=NN1C(=O)CSC1=S)=C\c1ccccc1 the results were UCH37 DUB inh 12.6.
Screening COc1ccc(C)c2sc(NC(=O)C3=COCCO3)nc12 returned UCH37 DUB inh -28.3, PolyA inhibitor 15.9, AHR act 83.9*, APOBEC3G inh -11.3, Arrestin-AP2 inh -2.4, APOBEC3A inh -4.9, AHR act confirm 66.2* and PXR counter 19.4*.
Screening Cc1nc(NC(=O)CC(C)C)sc1-c1csc(Nc2ccc(Cl)cc2)n1 returned UCH37 DUB inh -3.6, PolyA inhibitor -4.2, AHR act 92.3*, APOBEC3G inh 0.1, Arrestin-AP2 inh 11.1, APOBEC3A inh 0.0, AHR act confirm 95.5* and PXR counter 20.0*.
For CC1CCC(=NNC(=O)c2ccccc2-n2cccc2)CC1 (stereo not drawn) the results were UCH37 DUB inh 3.5, PolyA inhibitor 3.3, AHR act 40.0, APOBEC3G inh -8.8, Arrestin-AP2 inh 42.7 and APOBEC3A inh -3.9.
For NNc1nc2c(-c3ccc(F)cc3)nnn2c2ccccc12 the results were UCH37 DUB inh -75.8, PolyA inhibitor -5.6, AHR act 101.6*, APOBEC3G inh -5.3, Arrestin-AP2 inh 20.2, APOBEC3A inh 1.9, AHR act confirm 128.4* and PXR counter 35.4*.
CC(C)N(C(=O)[C@H]1CC(CC(=O)NCc2ccco2)C(=O)N2CCc3c([nH]c4ccccc34)[C@]12C)C(C)C (stereo partly drawn) was read as UCH37 DUB inh 2.4, AHR act 1.1, APOBEC3G inh -2.8, Arrestin-AP2 inh 1.9 and APOBEC3A inh 0.1.
Screening O=C(O)c1ccc(N/N=C/C2=Cc3ccccc3OC2)cc1 returned PolyA inhibitor 9.0, AHR act 121.6*, APOBEC3G inh 1.2, Arrestin-AP2 inh 23.9, APOBEC3A inh 0.0, AHR act confirm 83.0* and PXR counter 18.3*.
`COC(=O)c1nn(-c2ccccc2)c(Sc2ccc(C)cc2)c1C=NO` gave UCH37 DUB inh -3.1.
Screening Cc1nc(Nc2ccccc2)sc1C(=O)Nc1ccccc1 returned UCH37 DUB inh -0.5, PolyA inhibitor -19.5, AHR act -6.1, APOBEC3G inh -3.7, Arrestin-AP2 inh 3.8 and APOBEC3A inh -0.7.
`Cc1ccc(-n2c(C)nc3oc4ccccc4c(=O)c3c2=O)cc1` gave UCH37 DUB inh 0.8, PolyA inhibitor -21.4, AHR act 91.0*, APOBEC3G inh 20.3, Arrestin-AP2 inh -0.1, APOBEC3A inh 23.3, AHR act confirm 99.2* and PXR counter 11.1*.
`COCC(=O)N/N=C/c1ccc(Sc2nc3ccccc3s2)o1` gave PolyA inhibitor 7.9, AHR act 86.4*, APOBEC3G inh 2.0, Arrestin-AP2 inh 2.7, APOBEC3A inh 0.5, AHR act confirm 81.0* and PXR counter 21.5*.
`CC(=NNC(=O)CSc1ncccn1)c1ccc2c(c1)OCCO2` gave UCH37 DUB inh 2.1.
`CCOC(=O)C(=NNc1ccc(C(C)=O)cc1)c1csc(Nc2ccccc2)n1` gave UCH37 DUB inh -1.3.
Cc1c(C(=O)Nc2ccccc2[N+](=O)[O-])csc1-c1ccccc1 was read as UCH37 DUB inh 4.5, PolyA inhibitor -12.6, AHR act 122.1*, APOBEC3G inh -1.4, Arrestin-AP2 inh -0.6, APOBEC3A inh 2.4, AHR act confirm 63.4* and PXR counter 27.4*.

Screening data as filed in PubChem BioAssay.
